Measured values from different studies.
Protocols differ between the studies behind these lines.
PLG trypsin-like site: Plasminogen, trypsin-like site (PLG, Homo sapiens, UniProt P00747)
gag-pol reverse transcriptase: Gag-Pol polyprotein, reverse transcriptase (gag-pol, Human immunodeficiency virus 1, UniProt P03366)
OPRD1: Delta-type opioid receptor (OPRD1, Homo sapiens, UniProt P41143)
CA2: Carbonic anhydrase 2 (CA2, Homo sapiens, UniProt P00918)

Compound | target | effect on | mode | technique | pH | measurement | result
CC(C)(C)[C@H](NC(=O)[C@H](CCONC(=N)N)NC(=O)Cc1ccc(CNC(=N)N)cc1)C(=O)N[C@@H](CCCCN)C(=O)NCc1ccc(C(=N)N)cc1 | PLG trypsin-like site | enzyme activity | inhibitor |  | pH 8 | Ki | 28 µM
Cc1cc(/C=C/C#N)cc(C)c1Nc1ccnc(Nc2ccc(C#N)cc2)n1 | gag-pol reverse transcriptase | binding |  | SPR |  | Kd | 2.53 µM
CCC[C@H](CNC)NC[C@@H](CCC)NCC1CCCCCC1 | OPRD1 | cell-free assay |  |  |  | IC50 | > 10 µM
Cc1cn([C@@H]2CC[C@H](OC(C(=O)O)C(=O)O)C2)c(=O)[nH]c1=O | gag-pol reverse transcriptase | enzyme activity | inhibitor |  |  | Ki | 6.6 µM
CCC[C@H](CNC)NC[C@@H](CCC)NCCC1CC2CCC1C2 (some centres unmarked) | OPRD1 | cell-free assay |  |  |  | IC50 | > 10 µM
O=C(CCCOc1cccc(Br)c1)N[C@H]1C[C@@H]2C[C@@H]2C1=O (relative stereo) | Transcriptional activator protein LasR (lasR, Pseudomonas aeruginosa, UniProt P25084, R61A) | reporter gene | agonist |  |  | EC50 | 0.13 µM
CCCC[C@H](CNCc1ccccc1)N1CCN(CC2CCCCCC2)[C@H](Cc2ccc(O)cc2)C1 | OPRD1 | cell-free assay |  |  |  | IC50 | > 10 µM
CC(C)(C)[C@H](NC(=O)[C@H](CCCNC(=N)N)NC(=O)Cc1ccc(CN)cc1)C(=O)N[C@@H](CCONC(=N)N)C(=O)NCc1ccc(C(=N)N)cc1 | PLG trypsin-like site | enzyme activity | inhibitor |  | pH 8 | Ki | 3.3 µM
Cn1cc(-c2cccc(N3CCc4c(sc5c4CC(C)(C)C5)C3=O)c2CO)cc(Nc2ccncn2)c1=O | Receptor tyrosine-protein kinase erbB-2 (ERBB2, Homo sapiens, UniProt P04626) | enzyme activity | inhibitor | FRET |  | Ki | 1.75 µM
CC(=O)Nc1ccc(O)cc1 | NAD(P)H dehydrogenase [quinone] 1 (NQO1, Homo sapiens, UniProt P15559) | enzyme activity | inhibitor | absorbance |  | Ki | > 1000 µM
CS(=O)(=O)c1cccc(OCCCC(=O)N[C@H]2C[C@@H]3C[C@@H]3C2=O)c1 (relative stereo) | Transcriptional activator protein LasR (lasR, Pseudomonas aeruginosa, UniProt P25084, Y93F) | reporter gene | agonist |  |  | EC50 | 0.5 µM
On1ccc2ccccc2c1=S | CA2 | enzyme activity | inhibitor | absorbance | pH 8 | Ki | 15 µM
CC(C)(C)[C@H](NC(=O)[C@H](CCONC(=N)N)NC(=O)Cc1ccc(CN)cc1)C(=O)N[C@@H](CCONC(=N)N)C(=O)NCc1ccc(C(=N)N)cc1 | PLG trypsin-like site | enzyme activity | inhibitor |  | pH 8 | Ki | 19 µM
Cc1ccnc(S)c1 | CA2 | enzyme activity | inhibitor | absorbance | pH 8 | Ki | 7000 µM
CNC[C@H](Cc1ccc(O)cc1)NC[C@H](Cc1ccc(O)cc1)NCC1CCC(C)CC1 (some centres unmarked) | OPRD1 | cell-free assay |  |  |  | IC50 | > 10 µM
CC[C@H](C)[C@H](NC(=O)[C@H](Cc1ccccc1)NC(=O)[C@H](CC(=O)O)NC(=O)[C@H](CCCNC(=N)N)NC(=O)[C@@H](NC(=O)[C@H](C)NC(=O)[C@H](CC(C)C)NC(=O)[C@H](CC(N)=O)NC(=O)[C@H](CC(=O)O)NC(=O)[C@H](CC(C)C)NC(=O)[C@@H](NC(=O)[C@@H](NC(=O)[C@H](CO)NC(=O)[C@H](CCSC)NC(=O)[C@H](CCC(=O)O)NC(=O)[C@H](CC(=O)O)NC(=O)[C@H](CO)NC(=O)[C@H](Cc1ccccc1)NC(=O)[C@H](CO)NC(=O)CNC(=O)[C@H](CC(=O)O)NC(=O)[C@H](C)NC(=O)[C@@H](N)Cc1c[nH]cn1)[C@@H](C)O)[C@@H](C)CC)[C@@H](C)O)C(=O)N[C@@H](CC(N)=O)C(=O)N[C@@H](Cc1c[nH]c2ccccc12)C(=O)N[C@@H](CC(C)C)C(=O)N[C@H](C(=O)N[C@@H](CCC(N)=O)C(=O)N[C@H](C(=O)N[C@@H](CCCCN)C(=O)N[C@H](C(=O)N[C@H](C(=O)N[C@@H](CC(=O)O)C(=O)O)[C@@H](C)O)[C@@H](C)CC)[C@@H](C)O)[C@@H](C)CC | Gastric inhibitory polypeptide receptor (GIPR, Homo sapiens, UniProt P48546) | reporter gene | agonist | luciferase |  | EC50 | > 1 µM
On1ccccc1=S | CA2 | enzyme activity | inhibitor | absorbance |  | Ki | 567 µM
